# Laboratory results taken from ChEMBL document CHEMBL1955799, “Cyclic dipeptides exhibit potency for scavenging radicals” (Bioorg Med Chem, 2012).
# Key:
# Type in all cases: functional
# [1] = Antioxidant activity assessed as hydroxyl radical scavenging activity at 2.5 mM by electron spin resonance method
# Summary of the method: (§1)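 ESR spectrometry of radical signal, same settings for hydroxyl and superoxide radicals: magnetic field 335.7 ± 5 mT, power 4 mW at 9.414 GHz, modulation 100 kHz 1 × 0.079 mT, response 0.1 s, amplitude 160, sweep time 2 min, 25 °C. Activity is expressed as % inhibition of the radical signal.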
# [2] = Antioxidant activity assessed as superoxide radical scavenging activity at 2.5 mM by electron spin resonance method; summary of the method: as §1
# [3] = Antioxidant activity assessed as hydroxyl radical scavenging activity by electron spin resonance method; summary of the method: as §1
# [4] = Antioxidant activity assessed as superoxide radical scavenging activity by electron spin resonance method; summary of the method: as §1
Compound,inhibition [1] [%],inhibition [2] [%],IC50 [3] [µM],IC50 [4] [µM]
CC(C)C[C@@H]1NC(=O)[C@H](CC(C)C)NC1=O,26,0,,
CC(C)C[C@@H]1NC(=O)[C@H](Cc2c[nH]c3ccccc23)NC1=O,66,0,1800,
CC(C)C[C@@H]1NC(=O)[C@H](CC(=O)O)NC1=O,95,0,4,
CC(C)C[C@@H]1NC(=O)[C@H](C(C)C)NC1=O,12.3,0,,
CC(C)C[C@@H]1NC(=O)[C@H](Cc2ccccc2)NC1=O,23.5,0,,
CC(C)C[C@@H]1NC(=O)[C@@H]2CCCN2C1=O,86.2,0,1100,
CC(C)C[C@@H]1NC(=O)CNC1=O,0,0,,
VITAMIN E,37.7,32.3,,
CC(C)C[C@@H]1NC(=O)[C@H](CCCCN)NC1=O,96,0,160,
CC(C)C[C@@H]1NC(=O)[C@H]([C@@H](C)O)NC1=O,0,0,,
CC(C)C[C@@H]1NC(=O)[C@H](Cc2cnc[nH]2)NC1=O,83.9,0,850,
CC(C)C[C@@H]1NC(=O)[C@H](CC(N)=O)NC1=O,96,0,170,
CC(C)C[C@@H]1NC(=O)[C@H](CCC(=O)O)NC1=O,97.8,0,80,
CSCC[C@@H]1NC(=O)[C@H](CC(C)C)NC1=O,79,0,800,
CC(C)C[C@@H]1NC(=O)[C@H](CCC(N)=O)NC1=O,19,0,,
CC(C)C[C@@H]1NC(=O)[C@H](CS)NC1=O,88.9,83.3,100,880
CC(C)C[C@@H]1NC(=O)[C@H](C)NC1=O,,0,,
CC(C)C[C@@H]1NC(=O)[C@H](CO)NC1=O,95.2,0,1000,
